Measurements of several laboratories.
Lines come from different studies, so protocols differ.
Target: Insulin-like growth factor 1 receptor (IGF1R, Homo sapiens, UniProt P08069)

O=C1Nc2ccc(Cl)cc2C1=Cc1cc(Cl)c(O)c(Cl)c1
remaining signal (cell-free assay; 0.5 µM): 98.3%

CN(c1ncccc1CNc1nc(Nc2ccc3c(c2)CC(=O)N3)ncc1C(F)(F)F)S(C)(=O)=O
inhibition (enzyme activity; inhibitor; 1 µM): 97.6%

N#CCCc1ccc2c(c1)-c1[nH]c3ccc([N+](=O)[O-])cc3c1CC(=O)N2
remaining signal (cell-free assay; 0.5 µM): 92.2%

COc1cc2nccc(Oc3ccc(NC(=O)c4c5n(n(-c6ccc(F)cc6)c4=O)CCCC5)cc3)c2cc1OC
inhibition (enzyme activity; inhibitor; 0.1 µM): 16%

Cc1ccc(C(=O)NCc2ccsc2)cc1C#Cc1cn(C(C)C)c2ncnc(N)c12
activity vs control (enzyme activity; inhibitor; 1 µM): 75%

Nc1ncnc2occ(-c3ccc(NC(=O)Nc4cc(C(F)(F)F)ccc4F)cc3)c12
remaining signal (cell-free assay; 20 µM): 13%

Cc1nccc(COC(=O)N2C[C@@H]3[C@@H](CNC(=O)c4ccc5[nH]nnc5c4)[C@@H]3C2)n1
remaining binding (cell-free assay; competition with immobilised ligand; 1 µM): 93%

O=C(CSc1nc2nccnc2c(=O)n1CCc1ccccc1)Nc1nccs1
inhibition (enzyme activity; inhibitor; 10 µM): 12%

CN1CC(Oc2cnc(C#N)cc2-c2ccn3nc(NC(=O)C4CC4)cc3c2)C1
inhibition (enzyme activity; inhibitor; 1 µM): 9%

COc1cc2ncnc(Nc3ccc(Oc4ccccc4)c(C)c3C)c2cc1OC
inhibition (enzyme activity; inhibitor; 1 µM): 2%

C[C@@H](c1cccc(C#N)c1)n1cc(Cl)cc(C(N)=O)c1=N
remaining binding (cell-free assay; competition with immobilised ligand; 1 µM): 96%

CNC(=O)c1cc(Oc2ccc(NC(=O)Nc3ccc(Cl)c(C(F)(F)F)c3)cc2)ccn1
inhibition (enzyme activity; inhibitor; 0.3 µM): -3%

CNC(=O)c1ccc(Nc2ncc(C(F)(F)F)c(NCc3nccnc3N(C)S(C)(=O)=O)n2)cc1
remaining binding (cell-free assay; competition with immobilised ligand; 0.1 µM): 84%

CCN(CC)CCNC(=O)c1c(C)[nH]c(/C=C2\C(=O)Nc3ccc(F)cc32)c1C
inhibition (enzyme activity; inhibitor; 10 µM): 81%

CCS(=O)(=O)c1cc2cc(C[C@@](O)(CC(C)(C)c3ccc(F)cc3C(N)=O)C(F)(F)F)[nH]c2cn1
remaining binding (cell-free assay; competition with immobilised ligand; 1 µM): 100%

Cc1cc(NC(=O)c2cccc3cc(-c4cccc5[nH]nc(N)c45)ccc23)ccc1F
activity vs control (enzyme activity; inhibitor; 0.1 µM): 143%

CCCS(=O)(=O)Nc1ccc(F)c(C(=O)c2c[nH]c3ncc(-c4ccc(Cl)cc4)cc23)c1F
inhibition (enzyme activity; inhibitor; 1 µM): < 10%

CN(C)C(=O)Cn1cc(-c2nc(C3(c4ccc(-c5cnc(N)nc5)cc4)CC3)no2)cn1
remaining binding (cell-free assay; competition with immobilised ligand; 1 µM): 85%

CNCc1ccc(-c2cc(-c3nc(-c4ccc(S(=O)(=O)C(C)C)cc4)cnc3N)on2)cc1
inhibition (enzyme activity; inhibitor; 2 µM): 2%

Cc1cc(-n2nc(Cc3cc(F)cc(C(F)(F)F)c3)nc2C)ccc1C(N)=O
remaining binding (cell-free assay; competition with immobilised ligand; 1 µM): 98%

CC/C(=N\NC(=O)NCc1cccc(O)c1)c1ccc(O)c(C)c1O
inhibition (enzyme activity; inhibitor; 0.1 µM): 3%
